According to ChEMBL document CHEMBL5696442, “Discovery of type II inhibitors of TGFβ-activated kinase 1 (TAK1) and mitogen-activated protein kinase kinase kinase kinase 2 (MAP4K2)” (J Med Chem, 2015):
Activity calls are given as the source filed them. No cut-off for these calls is given here.

Assays:
[1] = target: Cyclin-dependent kinase 11B (Homo sapiens) (UniProt P21127); assay: Inhibition of CDK11 Lys2 labeling site in human Huh-7 cell lysate at 1 uM by KiNativ Profiling analysis relative to control; format: subcellular
Sequence of Cyclin-dependent kinase 11B (Homo sapiens) (P21127 whole entry): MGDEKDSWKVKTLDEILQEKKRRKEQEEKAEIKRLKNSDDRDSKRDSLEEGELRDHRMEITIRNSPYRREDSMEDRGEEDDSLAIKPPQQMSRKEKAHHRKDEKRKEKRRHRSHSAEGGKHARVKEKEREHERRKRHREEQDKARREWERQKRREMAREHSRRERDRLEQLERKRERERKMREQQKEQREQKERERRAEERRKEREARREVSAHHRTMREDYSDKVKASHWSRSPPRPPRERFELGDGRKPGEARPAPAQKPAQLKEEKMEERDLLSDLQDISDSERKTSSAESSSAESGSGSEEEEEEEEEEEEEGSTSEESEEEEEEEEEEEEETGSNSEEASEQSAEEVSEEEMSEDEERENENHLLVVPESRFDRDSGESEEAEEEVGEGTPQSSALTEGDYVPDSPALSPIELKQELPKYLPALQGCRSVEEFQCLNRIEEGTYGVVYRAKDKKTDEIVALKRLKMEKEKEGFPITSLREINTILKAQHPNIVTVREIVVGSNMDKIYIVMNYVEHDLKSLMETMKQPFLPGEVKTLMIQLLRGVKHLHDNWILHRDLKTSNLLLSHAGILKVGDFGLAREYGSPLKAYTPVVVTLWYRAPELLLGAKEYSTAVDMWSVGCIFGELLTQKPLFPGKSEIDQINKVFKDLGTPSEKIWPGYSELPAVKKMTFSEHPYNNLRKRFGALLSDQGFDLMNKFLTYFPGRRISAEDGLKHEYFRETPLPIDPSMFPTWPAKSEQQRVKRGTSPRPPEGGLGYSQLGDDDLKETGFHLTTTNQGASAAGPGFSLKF

[2] = target: Cyclin-dependent kinase 7 (Homo sapiens) (UniProt P50613); assay: Inhibition of CDK7 Lys2 labeling site in human Huh-7 cells at 1 uM by KiNativ Profiling analysis relative to control; format: cell-based
Sequence of Cyclin-dependent kinase 7 (Homo sapiens) (P50613 whole entry, canonical isoform): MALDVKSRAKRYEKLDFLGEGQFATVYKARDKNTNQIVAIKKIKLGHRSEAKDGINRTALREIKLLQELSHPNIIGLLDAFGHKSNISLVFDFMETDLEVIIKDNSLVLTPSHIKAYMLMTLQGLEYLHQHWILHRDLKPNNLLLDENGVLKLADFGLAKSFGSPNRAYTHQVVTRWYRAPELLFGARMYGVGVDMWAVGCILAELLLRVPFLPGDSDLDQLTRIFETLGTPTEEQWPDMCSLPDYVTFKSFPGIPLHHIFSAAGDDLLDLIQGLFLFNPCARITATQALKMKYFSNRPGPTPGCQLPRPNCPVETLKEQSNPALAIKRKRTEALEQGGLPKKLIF

[3] = target: Casein kinase I isoform delta (Homo sapiens) (UniProt P48730); assay: Inhibition of CK1d Lys2 labeling site in human Huh-7 cells at 1 uM by KiNativ Profiling analysis relative to control; format: cell-based
[4] = target: Cyclin-dependent kinase 17 (Homo sapiens) (UniProt Q00537); assay: Inhibition of PCTAIRE2 Lys2 labeling site harbouring DLKPQNLLINEKin human Huh-7 cells at 1 uM by KiNativ Profiling analysis relative to control; format: cell-based
Sequence of Cyclin-dependent kinase 17 (Homo sapiens) (Q00537 whole entry, looked up): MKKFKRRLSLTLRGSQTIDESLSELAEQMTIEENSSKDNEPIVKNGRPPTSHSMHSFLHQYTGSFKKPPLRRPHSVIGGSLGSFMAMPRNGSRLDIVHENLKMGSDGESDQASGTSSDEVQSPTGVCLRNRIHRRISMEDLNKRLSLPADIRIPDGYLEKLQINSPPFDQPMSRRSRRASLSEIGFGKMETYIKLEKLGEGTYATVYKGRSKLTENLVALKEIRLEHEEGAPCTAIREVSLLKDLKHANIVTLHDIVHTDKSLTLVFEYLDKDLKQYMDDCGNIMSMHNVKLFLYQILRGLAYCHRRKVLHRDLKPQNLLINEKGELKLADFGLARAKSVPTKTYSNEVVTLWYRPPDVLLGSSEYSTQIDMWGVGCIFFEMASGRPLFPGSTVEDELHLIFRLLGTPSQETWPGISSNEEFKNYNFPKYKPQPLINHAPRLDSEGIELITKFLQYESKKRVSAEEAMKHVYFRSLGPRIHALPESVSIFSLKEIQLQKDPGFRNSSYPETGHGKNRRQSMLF

[5] = Cmax in Swiss albino mouse at 1 mg/kg, iv measured upto 24 hrs by LC/MS/MS analysis; format: ADME, organism-based; conditions: in vivo
Outline: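 Male Swiss albino mice. […] Blood was taken into K2EDTA from three mice per time point, from 0 to 24 h. Plasma was precipitated with acetonitrile and analysed by LC/MS/MS (LLOQ 1.138 ng/mL).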

[6] = system: Epidermal growth factor receptor (Homo sapiens), P00533 [UNDEFINED MUTATION]; assay: Inhibition of EGFR L747-T751del mutant (unknown origin) at 10 uM by Ambit Kinomescan binding assay relative to control
Sequence of Epidermal growth factor receptor (Homo sapiens), P00533 [UNDEFINED MUTATION] (P00533 whole entry, looked up, stated change not applied): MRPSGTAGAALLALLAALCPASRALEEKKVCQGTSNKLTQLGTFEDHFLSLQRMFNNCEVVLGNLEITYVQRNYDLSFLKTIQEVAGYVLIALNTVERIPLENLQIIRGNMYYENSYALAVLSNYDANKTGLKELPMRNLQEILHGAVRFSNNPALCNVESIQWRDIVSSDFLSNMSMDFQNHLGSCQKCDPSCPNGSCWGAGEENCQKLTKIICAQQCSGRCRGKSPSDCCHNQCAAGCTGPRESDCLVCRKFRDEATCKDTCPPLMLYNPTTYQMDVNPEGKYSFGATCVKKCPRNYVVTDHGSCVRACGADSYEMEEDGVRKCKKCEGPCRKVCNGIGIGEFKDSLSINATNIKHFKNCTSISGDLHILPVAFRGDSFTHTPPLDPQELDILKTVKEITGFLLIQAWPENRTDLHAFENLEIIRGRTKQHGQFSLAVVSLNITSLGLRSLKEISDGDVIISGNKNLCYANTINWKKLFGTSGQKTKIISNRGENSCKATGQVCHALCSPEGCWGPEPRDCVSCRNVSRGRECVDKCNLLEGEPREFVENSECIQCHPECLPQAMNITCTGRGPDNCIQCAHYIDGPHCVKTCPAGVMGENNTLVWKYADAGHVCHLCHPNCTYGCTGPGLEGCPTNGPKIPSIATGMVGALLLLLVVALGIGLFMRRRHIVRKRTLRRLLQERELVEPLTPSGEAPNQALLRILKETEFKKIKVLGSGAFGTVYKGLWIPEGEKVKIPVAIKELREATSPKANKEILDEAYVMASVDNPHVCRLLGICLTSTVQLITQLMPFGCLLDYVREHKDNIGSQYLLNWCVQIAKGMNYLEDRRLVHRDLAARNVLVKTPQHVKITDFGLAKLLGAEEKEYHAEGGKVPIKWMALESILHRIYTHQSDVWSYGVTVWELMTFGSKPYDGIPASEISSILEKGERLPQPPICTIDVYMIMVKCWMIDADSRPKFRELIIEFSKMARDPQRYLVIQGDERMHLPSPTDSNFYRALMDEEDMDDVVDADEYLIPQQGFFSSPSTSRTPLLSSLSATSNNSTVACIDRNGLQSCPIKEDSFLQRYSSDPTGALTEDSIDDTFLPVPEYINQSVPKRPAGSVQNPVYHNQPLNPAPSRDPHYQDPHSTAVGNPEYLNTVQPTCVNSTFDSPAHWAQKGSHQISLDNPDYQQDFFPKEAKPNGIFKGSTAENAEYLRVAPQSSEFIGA

[7] = target: Mitogen-activated protein kinase 4 (Homo sapiens) (UniProt P31152); assay: Inhibition of ERK4 (unknown origin) at 10 uM by Ambit Kinomescan binding assay
Sequence of Mitogen-activated protein kinase 4 (Homo sapiens) (P31152 whole entry): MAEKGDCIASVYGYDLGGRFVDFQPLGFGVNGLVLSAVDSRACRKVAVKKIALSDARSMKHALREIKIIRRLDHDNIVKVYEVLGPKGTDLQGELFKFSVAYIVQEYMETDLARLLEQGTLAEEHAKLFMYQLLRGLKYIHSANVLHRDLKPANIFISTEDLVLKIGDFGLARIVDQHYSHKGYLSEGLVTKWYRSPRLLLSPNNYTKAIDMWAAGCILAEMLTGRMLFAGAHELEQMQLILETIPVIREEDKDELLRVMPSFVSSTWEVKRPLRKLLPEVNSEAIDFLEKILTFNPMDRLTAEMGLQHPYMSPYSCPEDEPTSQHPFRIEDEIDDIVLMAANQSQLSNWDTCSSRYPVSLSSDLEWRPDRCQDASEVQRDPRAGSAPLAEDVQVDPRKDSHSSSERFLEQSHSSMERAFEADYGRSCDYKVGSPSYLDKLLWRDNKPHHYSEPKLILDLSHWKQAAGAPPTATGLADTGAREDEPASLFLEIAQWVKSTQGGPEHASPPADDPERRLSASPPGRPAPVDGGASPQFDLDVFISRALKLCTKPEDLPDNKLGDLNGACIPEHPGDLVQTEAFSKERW

[8] = target: Serine/threonine-protein kinase 25 (Homo sapiens) (UniProt O00506); assay: Inhibition of YSK1 (unknown origin) at 10 uM by Ambit Kinomescan binding assay
Sequence of Serine/threonine-protein kinase 25 (Homo sapiens) (O00506 whole entry, looked up): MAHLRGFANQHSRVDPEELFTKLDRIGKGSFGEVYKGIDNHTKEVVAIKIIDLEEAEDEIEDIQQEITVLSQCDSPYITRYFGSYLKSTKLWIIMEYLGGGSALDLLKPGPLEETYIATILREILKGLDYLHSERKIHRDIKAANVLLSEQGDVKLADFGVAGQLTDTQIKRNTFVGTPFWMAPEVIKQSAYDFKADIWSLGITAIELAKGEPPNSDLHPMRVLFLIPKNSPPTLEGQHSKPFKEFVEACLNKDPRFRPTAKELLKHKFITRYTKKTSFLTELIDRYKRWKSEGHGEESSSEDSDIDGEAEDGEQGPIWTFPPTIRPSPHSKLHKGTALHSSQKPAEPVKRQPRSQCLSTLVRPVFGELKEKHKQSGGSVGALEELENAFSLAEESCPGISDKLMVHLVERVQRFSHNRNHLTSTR

[9] = target: Tyrosine-protein kinase ABL1 (Homo sapiens, UniProt P00519); assay: Inhibition of ABL Lys1 labeling site in human A-375 cells at 0.05 uM by KiNativ Profiling analysis relative to control; format: cell-based
Sequence of Tyrosine-protein kinase ABL1 (P00519 whole entry): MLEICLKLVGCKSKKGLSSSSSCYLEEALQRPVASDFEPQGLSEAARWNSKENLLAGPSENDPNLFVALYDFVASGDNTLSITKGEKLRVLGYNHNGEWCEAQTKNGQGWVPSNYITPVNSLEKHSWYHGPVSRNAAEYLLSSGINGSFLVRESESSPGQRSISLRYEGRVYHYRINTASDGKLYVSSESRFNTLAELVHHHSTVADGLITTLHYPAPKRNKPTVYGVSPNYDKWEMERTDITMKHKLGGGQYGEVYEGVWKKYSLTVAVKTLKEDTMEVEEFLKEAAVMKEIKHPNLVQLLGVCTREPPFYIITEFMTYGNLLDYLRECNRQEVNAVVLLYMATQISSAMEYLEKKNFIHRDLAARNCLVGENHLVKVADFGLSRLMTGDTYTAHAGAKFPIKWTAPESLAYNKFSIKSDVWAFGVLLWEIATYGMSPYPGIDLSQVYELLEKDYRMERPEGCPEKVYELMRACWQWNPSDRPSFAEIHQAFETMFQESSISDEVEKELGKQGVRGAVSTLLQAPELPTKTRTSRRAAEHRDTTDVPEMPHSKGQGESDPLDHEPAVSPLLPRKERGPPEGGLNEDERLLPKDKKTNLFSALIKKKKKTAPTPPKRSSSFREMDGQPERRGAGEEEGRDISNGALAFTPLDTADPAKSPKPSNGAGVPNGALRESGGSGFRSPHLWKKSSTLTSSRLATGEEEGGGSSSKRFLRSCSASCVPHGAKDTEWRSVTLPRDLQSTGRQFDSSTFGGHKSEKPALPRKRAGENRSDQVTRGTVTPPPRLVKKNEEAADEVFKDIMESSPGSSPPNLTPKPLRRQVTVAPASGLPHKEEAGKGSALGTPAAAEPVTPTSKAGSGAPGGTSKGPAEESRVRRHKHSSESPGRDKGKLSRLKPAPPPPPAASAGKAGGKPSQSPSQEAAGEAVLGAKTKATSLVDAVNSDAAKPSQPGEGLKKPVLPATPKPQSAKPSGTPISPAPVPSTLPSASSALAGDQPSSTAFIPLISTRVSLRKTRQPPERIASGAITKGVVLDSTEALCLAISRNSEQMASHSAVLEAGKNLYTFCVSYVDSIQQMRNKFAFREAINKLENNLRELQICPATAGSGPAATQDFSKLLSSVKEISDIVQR

[10] = target: T1, Inhibitor of nuclear factor kappa-B kinase subunit epsilon (Homo sapiens) (UniProt Q14164); assay: Inhibition of IKKe Lys1 labeling site in human A-375 cells at 0.05 uM by KiNativ Profiling analysis relative to control; format: cell-based
T1 sequence (whole entry): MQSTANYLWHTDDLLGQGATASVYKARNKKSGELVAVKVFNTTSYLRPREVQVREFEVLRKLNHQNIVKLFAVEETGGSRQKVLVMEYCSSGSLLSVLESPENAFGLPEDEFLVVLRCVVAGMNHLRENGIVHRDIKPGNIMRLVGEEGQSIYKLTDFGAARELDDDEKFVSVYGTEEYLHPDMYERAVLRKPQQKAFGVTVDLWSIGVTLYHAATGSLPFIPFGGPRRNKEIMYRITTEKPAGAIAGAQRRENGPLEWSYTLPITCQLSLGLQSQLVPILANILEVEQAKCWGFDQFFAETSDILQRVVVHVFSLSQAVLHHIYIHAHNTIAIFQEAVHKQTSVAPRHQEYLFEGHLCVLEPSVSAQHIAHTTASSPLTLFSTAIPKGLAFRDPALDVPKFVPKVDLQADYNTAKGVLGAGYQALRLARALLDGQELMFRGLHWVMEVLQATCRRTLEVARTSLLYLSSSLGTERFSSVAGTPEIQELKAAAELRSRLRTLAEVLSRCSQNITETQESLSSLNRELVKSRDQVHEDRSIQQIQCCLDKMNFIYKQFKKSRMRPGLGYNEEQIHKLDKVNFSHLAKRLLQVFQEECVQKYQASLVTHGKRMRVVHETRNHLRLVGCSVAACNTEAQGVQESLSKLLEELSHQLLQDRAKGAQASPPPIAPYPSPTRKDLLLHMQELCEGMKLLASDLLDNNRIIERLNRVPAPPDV

[11] = target: T2, Serine/threonine-protein kinase LATS1 (Homo sapiens) (UniProt O95835); assay: Inhibition of LATS1 Lys2 labeling site in human A-375 cells at 0.05 uM by KiNativ Profiling analysis relative to control; format: cell-based
T2 sequence (whole entry): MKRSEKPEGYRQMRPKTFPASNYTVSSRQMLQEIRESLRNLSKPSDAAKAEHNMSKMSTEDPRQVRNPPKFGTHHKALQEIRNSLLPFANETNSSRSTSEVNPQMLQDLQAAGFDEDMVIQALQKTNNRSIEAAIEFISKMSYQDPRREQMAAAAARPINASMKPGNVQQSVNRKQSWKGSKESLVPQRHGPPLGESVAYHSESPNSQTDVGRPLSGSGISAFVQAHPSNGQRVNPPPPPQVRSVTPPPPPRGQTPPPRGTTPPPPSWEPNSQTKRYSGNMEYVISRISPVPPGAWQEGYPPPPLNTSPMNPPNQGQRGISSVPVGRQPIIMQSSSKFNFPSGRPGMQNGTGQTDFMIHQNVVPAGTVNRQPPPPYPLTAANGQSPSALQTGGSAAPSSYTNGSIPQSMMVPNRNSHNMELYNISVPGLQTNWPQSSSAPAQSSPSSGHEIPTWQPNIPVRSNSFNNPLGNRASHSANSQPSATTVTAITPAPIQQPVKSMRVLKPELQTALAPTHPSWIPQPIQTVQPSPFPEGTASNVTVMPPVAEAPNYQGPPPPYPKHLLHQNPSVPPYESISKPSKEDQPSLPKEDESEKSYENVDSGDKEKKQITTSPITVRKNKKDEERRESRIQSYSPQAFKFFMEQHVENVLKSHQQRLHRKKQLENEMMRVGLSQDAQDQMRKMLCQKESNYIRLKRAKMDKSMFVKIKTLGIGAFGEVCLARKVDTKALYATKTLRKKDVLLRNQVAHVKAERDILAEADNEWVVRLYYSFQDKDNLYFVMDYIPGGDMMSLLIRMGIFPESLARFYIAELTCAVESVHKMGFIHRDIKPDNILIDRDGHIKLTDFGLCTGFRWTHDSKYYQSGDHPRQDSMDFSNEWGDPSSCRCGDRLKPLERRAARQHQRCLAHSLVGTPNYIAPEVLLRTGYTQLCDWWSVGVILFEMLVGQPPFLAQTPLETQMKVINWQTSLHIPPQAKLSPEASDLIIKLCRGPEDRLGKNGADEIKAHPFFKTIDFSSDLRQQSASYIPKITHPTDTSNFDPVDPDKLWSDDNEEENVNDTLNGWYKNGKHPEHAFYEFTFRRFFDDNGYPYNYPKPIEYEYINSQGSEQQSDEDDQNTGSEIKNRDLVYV

[12] = target: Platelet-derived growth factor receptor alpha (Homo sapiens) (UniProt P16234); assay: Inhibition of PDGFRA (unknown origin) at 1 uM by Ambit Kinomescan binding assay relative to control; values are per cent of control

CNc1cc(Oc2cc(C(=O)Nc3cc(N4CCN(C)CC4)cc(C(F)(F)F)c3)ccc2C)ncn1
inhibition [1]: -8.6% | inhibition [2]: 2.6% | inhibition [3]: 39.1% | inhibition [4]: -2.1%

CCN1CCN(Cc2ccc(NC(=O)c3ccc(C)c(Oc4ccnc5[nH]ccc45)c3)cc2C(F)(F)F)CC1
Cmax [5]: 396 ng/mL | inhibition [6]: 1.1% | inhibition [7]: inactive | inhibition [8]: inactive | inhibition [9]: 84.8% | inhibition [10]: -3.7% | inhibition [11]: 14.5%

CCN1CCN(Cc2ccc(NC(=O)c3ccc(C)c(/C=C/c4cnc5[nH]ccc5c4OC)c3)cc2C(F)(F)F)CC1
residual activity [12]: 2.6%
